PGC1a acetyl up: compounds raising PGC1a acetylation signal, primary screen, PGC1a modulator project, cell-based, U2OS, AlphaScreen, signal-increasing mode. overnight. activation, % at 15.6 µM. 350,000 compounds, 0.21% hits. AID 651723, 2012;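 active = every replicate reaching activation of at least 50%, whatever the mean replicate activation; inconclusive = replicates that disagree or another doubt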;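 also: hits raise the AlphaScreen acetylation signal above neutral controls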
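System: Flag-PGC1a/GCN5 U2OS cells | Quantity: 7000 cells/well | Times: Overnight compound treatment, 37 °C | Measured by: AlphaScreen proximity luminescence, anti-acetyl-lysine antibody | Dosing: One concentration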
G6PC hep suppr: suppressors of forskolin-stimulated G6PC mRNA, dose response, PGC-1a acetylation activator project, cell-based, hepatocytes, RT-qPCR, cherry-picked samples; shares compounds with PGC1a acetyl up; G6PC suppression (normalized activity, % of positive control; higher = more suppression), % at 26 µM; primary mouse hepatocytes; 240 tested, under 10 active;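 active = dose curves showing G6PC suppression whose half-maximal dose is at most twice the top valid dose; inconclusive = flat curves with moderate negative activity, or unreliable fits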;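 also: G6PC expression relative to GAPDH housekeeping gene as delta delta Ct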
PCK1 hep suppr: suppression of PCK1 mRNA in primary hepatocytes, dose response, PGC-1a acetylation activator project, cell-based, primary mouse hepatocytes, RT-qPCR, cherry-pick; shares compounds with PGC1a acetyl up; forskolin-stimulated; PCK1 expression decrease, unspecified at 26 µM; 230 tested, under 10 active; AID 743465, 2014;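 active = compounds lowering PCK1 expression whose fitted half-maximal concentration is at most twice the top tested dose; inconclusive = flat fit with moderate opposite-direction effect, or poor fit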;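 also: higher delta delta Ct means lower PCK1 expression so positive values indicate hits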
PGC1a hep suppr: suppression of PGC-1a mRNA in primary hepatocytes, dose response, PGC-1a acetylation activator project, cell-based, primary mouse hepatocytes, RT-qPCR, cherry-pick; shares compounds with PGC1a acetyl up; PGC-1a mRNA qPCR, forskolin; top dose 26 µM; max activity (PGC-1a expression decrease), %; 240 tested, under 10 active; AID 743467, 2014;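 active = compound lowering PGC-1a expression with fitted half-maximal concentration at most twice its top tested dose; inconclusive = flat curve with moderate opposite-direction effect, or poor fit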
Each line names hits and unclear results; the compound was inactive in the other large screens (follow-up assays come after a bar, where shown). Not all results are given here.

CC1CCOC(=O)C=CC=CC(=O)OC2CC3OC4C5OC5(C)C(O)CC4(COC(=O)C1O)C2(C)C31CO1 (centres undefined)	none
COc1ccc(CC2C(=O)NC(C)C(=O)N(C)C3C(=O)N(C)C(Cc4ccc(O)c(c4)Oc4ccc(cc4)C3O)C(=O)NC(C)C(=O)NC(C)C(=O)N2C)cc1 (centres undefined)	none
Cc1ccc(C[n+]2c(-c3ccc(C)cc3)cc(-c3ccc(C)cc3)cc2-c2ccc(C)cc2)cc1	none
Cc1nc2c(=O)n(C)c(=O)nc-2n(C)n1	none
CN1CCN(c2ccc([N+](=O)[O-])c3no[n+]([O-])c23)CC1	none
Cc1ccc(CS(=O)(=O)CCC(=O)N2CCC3(CC2)OCCO3)cc1	none
COc1ccccc1OCC(=O)Nc1ccc(Cl)cc1C(=O)c1ccccc1	PGC1a acetyl up inconclusive | G6PC hep suppr inactive | PCK1 hep suppr inactive | PGC1a hep suppr inactive

Source: PubChem BioAssay (Broad Institute)
